Data from ChEMBL document CHEMBL1147426, “Thiazoles and thiopyridines: novel series of high affinity h5HT(7) ligands” (Bioorg Med Chem Lett, 2004).

What was measured:
Assay type in all cases: cell-based
[1] = target: T1, 5-hydroxytryptamine receptor 1A (Homo sapiens, UniProt P08908); assay: Binding affinity towards human 5-hydroxytryptamine 1A receptor by the displacement of [3H]5-HT radioligand from the cloned receptor expressed in HeLa cells
T1 sequence (P08908 whole entry): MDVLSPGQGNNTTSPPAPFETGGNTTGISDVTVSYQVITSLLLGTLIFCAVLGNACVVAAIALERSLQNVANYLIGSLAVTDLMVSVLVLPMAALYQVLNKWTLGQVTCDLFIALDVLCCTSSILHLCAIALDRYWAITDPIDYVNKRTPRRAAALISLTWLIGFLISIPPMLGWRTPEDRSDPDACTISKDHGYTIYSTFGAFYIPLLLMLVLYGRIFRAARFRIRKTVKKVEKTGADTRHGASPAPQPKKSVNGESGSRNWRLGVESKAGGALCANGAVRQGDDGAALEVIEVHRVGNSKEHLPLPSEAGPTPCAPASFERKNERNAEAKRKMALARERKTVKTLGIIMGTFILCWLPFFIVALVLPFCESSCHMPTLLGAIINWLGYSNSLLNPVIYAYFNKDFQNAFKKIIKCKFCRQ
Method in brief: (§1)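 Affinities are given as the geometric mean of 3–6 independent determinations; some values rest on only 2 determinations.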

[2] = target: 5-hydroxytryptamine receptor 2A (Homo sapiens, UniProt P28223); assay: Binding affinity towards human 5-hydroxytryptamine 2A receptor by the displacement of [3H]ketanserin radioligand from the cloned receptor expressed in CHO cells; method in brief: as §1
[3] = target: 5-hydroxytryptamine receptor 7 (Homo sapiens, UniProt P34969); assay: Binding affinity towards human 5-hydroxytryptamine 7 receptor by the displacement of [3H]-5-HT radioligand from the cloned receptor expressed in CHO cells
D(2) dopamine receptor = D(2) dopamine receptor (Homo sapiens, UniProt P14416); assay: Binding affinity towards human dopamine receptor D2 by the displacement of [3H]spiperone radioligand from the cloned receptor expressed in CHO cells; method in brief: as §1
Sequence of D(2) dopamine receptor (P14416 whole entry): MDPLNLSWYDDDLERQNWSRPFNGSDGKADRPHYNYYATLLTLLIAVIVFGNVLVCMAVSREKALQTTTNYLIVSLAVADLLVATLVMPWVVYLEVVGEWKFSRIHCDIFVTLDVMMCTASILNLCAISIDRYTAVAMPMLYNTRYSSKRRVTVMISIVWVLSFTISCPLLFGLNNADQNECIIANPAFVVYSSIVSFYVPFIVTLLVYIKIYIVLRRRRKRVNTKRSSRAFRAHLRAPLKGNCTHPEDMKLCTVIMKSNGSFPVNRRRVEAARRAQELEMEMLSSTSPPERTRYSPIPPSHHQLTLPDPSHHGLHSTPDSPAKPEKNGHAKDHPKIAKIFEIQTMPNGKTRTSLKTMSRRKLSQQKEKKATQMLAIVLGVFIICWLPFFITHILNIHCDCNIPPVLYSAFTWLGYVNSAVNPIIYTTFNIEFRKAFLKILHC

Sequence of 5-hydroxytryptamine receptor 7 (P34969 whole entry): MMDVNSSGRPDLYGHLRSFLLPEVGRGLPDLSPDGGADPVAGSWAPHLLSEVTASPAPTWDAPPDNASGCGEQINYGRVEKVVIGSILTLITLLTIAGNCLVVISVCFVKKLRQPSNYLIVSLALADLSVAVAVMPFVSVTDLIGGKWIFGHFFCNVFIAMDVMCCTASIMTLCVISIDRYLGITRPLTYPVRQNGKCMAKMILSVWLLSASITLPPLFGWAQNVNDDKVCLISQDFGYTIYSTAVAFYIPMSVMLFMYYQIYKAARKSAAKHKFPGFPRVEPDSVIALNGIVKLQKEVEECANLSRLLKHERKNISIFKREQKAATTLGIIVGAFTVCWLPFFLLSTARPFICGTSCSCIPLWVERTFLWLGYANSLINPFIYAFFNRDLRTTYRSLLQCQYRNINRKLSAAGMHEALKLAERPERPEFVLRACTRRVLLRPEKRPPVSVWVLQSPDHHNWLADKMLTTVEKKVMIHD
Sequence of 5-hydroxytryptamine receptor 2A (P28223 whole entry): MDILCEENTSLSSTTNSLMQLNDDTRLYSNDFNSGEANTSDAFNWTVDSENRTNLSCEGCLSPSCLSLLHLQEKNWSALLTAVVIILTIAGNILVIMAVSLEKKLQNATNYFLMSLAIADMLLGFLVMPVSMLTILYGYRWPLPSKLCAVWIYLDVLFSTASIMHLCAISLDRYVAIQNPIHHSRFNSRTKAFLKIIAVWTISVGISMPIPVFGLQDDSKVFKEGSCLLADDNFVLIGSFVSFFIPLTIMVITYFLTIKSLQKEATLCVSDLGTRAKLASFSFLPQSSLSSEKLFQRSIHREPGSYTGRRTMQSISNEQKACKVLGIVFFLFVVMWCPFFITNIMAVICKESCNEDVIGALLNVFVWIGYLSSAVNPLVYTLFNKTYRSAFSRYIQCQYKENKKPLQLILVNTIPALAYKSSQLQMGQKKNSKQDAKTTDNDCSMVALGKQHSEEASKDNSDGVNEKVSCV

Structure (SMILES) | Ki [1] [nM] | Ki [2] [nM] | Ki [3] [nM] | Ki (D(2) dopamine receptor) [nM]
CN(C)CCSc1cccc(-c2ccccc2)n1 | – | – | – | 450
CN(C)CCSc1n[nH]c(-c2ccccc2)n1 | – | – | 1200 | –
CN(C)CCSc1nccs1 | – | – | 6800 | –
Cc1sc(SCCN(C)C)nc1-c1ccccc1 | – | – | 170 | –
CN(C)CCSc1nc2ccccc2s1 | 830 | 1000 | 84 | > 1000
CN(C)CCSc1ncc(-c2ccccc2)s1 | – | – | 3200 | –
CN(C)CCSc1nnc(-c2ccccc2)o1 | – | – | > 4000 | –
CN(C)CCSc1ccnc(-c2ccccc2)c1 | 1200 | – | 100 | –
CN(C)CCSc1nc(-c2ccncc2)cs1 | 90 | > 200 | 27 | 130

Next, values leading:

Ki [1] [nM] | Ki [2] [nM] | Ki [3] [nM] | Ki (D(2) dopamine receptor) [nM] | Structure (SMILES)
41 | 480 | 7.2 | > 1000 | CN(C)CCSc1cccc(C2(O)CCCCC2)n1
8.7 | 230 | 0.7 | 1300 | CN(C)CCSc1cccc(C2CCCCC2)n1
210 | 640 | 12 | > 1000 | CN(C)CCSc1nc(-c2ccccc2)cs1
2200 | 1200 | 22 | > 1000 | CN(C)CCSc1nc(C(C)(C)C)cs1
37 | 270 | 4.1 | 870 | CN(C)CCSc1cccc(Br)n1
